Source: PubChem
CSN deneddyl inh: blocks human CSN-mediated cullin deneddylation. Q92905. Purified CSN, SCF-Nedd8-OG deneddylation, fluorescence polarization. inhibition, % at 12.5 µM. hit rate 0.38% among 360,000. AID 651999;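 active = pattern-corrected inhibition above about 35%, with an unprinted fluorescence ratio check between 0.5 and 1.5, limit read from the data, passing the limit was not always enough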;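 note: 0% = enzyme with substrate and 100% = substrate without enzyme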
Target sequence (Q92905 whole entry, looked up, one chain of several): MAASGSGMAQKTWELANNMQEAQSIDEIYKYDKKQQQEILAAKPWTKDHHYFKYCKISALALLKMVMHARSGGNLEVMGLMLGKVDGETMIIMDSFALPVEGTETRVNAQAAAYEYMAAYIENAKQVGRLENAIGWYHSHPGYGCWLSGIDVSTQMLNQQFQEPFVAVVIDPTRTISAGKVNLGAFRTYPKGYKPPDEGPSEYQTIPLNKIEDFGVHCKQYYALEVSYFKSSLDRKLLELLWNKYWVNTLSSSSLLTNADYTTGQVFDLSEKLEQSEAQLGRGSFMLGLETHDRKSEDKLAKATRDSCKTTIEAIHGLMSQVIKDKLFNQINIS
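Test system: purified human Csn5 enzyme expressed in HEK293T cells. Amount: 0.24 nM enzyme. Reagent: SCFSkp2-Nedd8OG substrate at 10 nM final. Schedule: 90 min incubation of compound, enzyme and substrate at room temperature. Detection: fluorescence polarization. Read-out: % inhibition of substrate cleavage by Csn5.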
HNF4A DNA FP: change in binding of human HNF4 alpha to DNA; P41235; activity change, % at 10 µM; hit rate 0.3% among 360,000; HNF4a-FITC DNA binding, fluorescence polarization, 1 h; AID 1224865; in the data active = activity change above about 30%, passing the limit was not always enough
TPT1 inhibitor: C. albicans TPT1 enzyme inhibition | recombinant caTPT1, FP RNA substrate dephosphorylation | hit rate 0.81% among 300,000 | inhibition, % at 5 µM | AID 1962;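 active = inhibition above the mean of all tested compounds plus 3 SD, set per screening campaign, cut at about 24% in these data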;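 note: plate controls were DMSO alone for no effect and ferristatin control at 100 nM for full effect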
Rpn11 inh: inhibitors of human proteasome Rpn11 | hit rate 0.59% among 360,000 | calls only at 20 µM | human 26S proteasome, Ub4-pepOG fluorescence polarization; 20S core pre-blocked with epoxomicin | O00487;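 active = inhibition at 20 µM, scaled to each plate's controls, above about 33%, limit read from the data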
Target sequence (O00487 whole entry, looked up): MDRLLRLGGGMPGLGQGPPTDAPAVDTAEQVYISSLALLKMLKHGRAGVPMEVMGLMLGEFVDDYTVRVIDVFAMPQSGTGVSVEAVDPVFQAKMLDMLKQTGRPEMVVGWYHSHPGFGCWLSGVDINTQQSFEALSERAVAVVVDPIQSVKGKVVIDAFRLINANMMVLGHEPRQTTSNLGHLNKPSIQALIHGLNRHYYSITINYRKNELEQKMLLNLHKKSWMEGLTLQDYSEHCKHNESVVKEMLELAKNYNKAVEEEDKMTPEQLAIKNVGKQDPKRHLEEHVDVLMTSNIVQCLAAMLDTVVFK
Rpn11 inh conf: confirmation of human proteasome Rpn11 inhibitors. shares compounds with Rpn11 inh. purified human 26S proteasome, Ub4-pepOG fluorescence polarization; proteasome pretreated with epoxomicin. inhibition, % at 20 µM. hit rate 29% among 1,900
MMP-2 counter: MMP-2 (human) inhibition counter-screen; shares compounds with Rpn11 inh; recombinant MMP-2, FRET peptide cleavage fluorescence; inhibition, % at 20 µM; hit rate 4% among 1,900;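 note: human MMP-2 activated beforehand with APMA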
Thrombin inh: counter-screen for RPN11 inhibitors: inhibition of bovine thrombin. inhibition, % at 20 µM. hit rate 13% among 1,900. shares compounds with Rpn11 inh. bovine thrombin cleavage of Ub4-pepOG, fluorescence polarization;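 active = mean inhibition at least 40% at 20 µM, or signal 3 deviations below plate average, so some actives read negative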;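 note: plate controls were thrombin with DMSO for no effect and buffer wells lacking thrombin for full effect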
Active calls of the source: *; i = inactive; . = no result given; + = active, no number. Only some compounds are listed: those with a hit (about 1.5% of all), similar ones and a draw of the others. Cut-off read from the data, not from the text of the source, unless noted: active = inhibition above about 40%; inactive = the rest.

SMILES | CSN deneddyl inh | HNF4A DNA FP | TPT1 inhibitor | Rpn11 inh | Rpn11 inh conf | MMP-2 counter | Thrombin inh
COc1cc(Cl)cc(CN2CCC(CCC(=O)NC3CC3)CC2)c1OC | 1 | 1 | 2 | i | . | . | .
Cc1cccc(-n2nc3c(c2NC(=O)c2ccco2)CS(=O)C3)c1C (centres undefined) | 1 | 1 | 0 | i | . | . | .
O=C(NCc1ccco1)C1CCCCN1S(=O)(=O)c1ccc(F)cc1 (centres undefined) | -1 | 19 | -1 | + | -7 | -3 | -7
O=C(Nc1nc2ccccc2s1)c1cccc(S(=O)(=O)N2CCc3ccccc32)c1 | -1 | 5 | -1 | i | . | . | .
CC(=O)Nc1ccc(/C(C)=N/NC(=O)c2ccc(COc3ccccc3Cl)o2)cc1 | 4 | -9 | 0 | + | 46* | -102 | 16
O=C(CCCOc1ccc(Br)cc1)Nc1nnc(C2CC2)s1 | -2 | 0 | . | i | . | . | .
CCS(=O)(=O)C1=NN2C(=N)/C(=C\c3ccc(OC(=O)c4ccco4)c(OC)c3)C(=O)N=C2S1 | 22 | 20 | 7 | + | 22 | -4 | 19
COc1cc(/C=C2\SC(=Nc3c(C)n(C)n(-c4ccccc4)c3=O)NC2=O)ccc1O | 22 | 9 | . | + | 31 | 10 | 13
O=C(Nc1ccc(Cl)cc1)Nc1nnc(-c2ccncc2)s1 | 24 | -13 | 2 | + | 30 | 3 | -22
O=C(O)CSc1nc(-c2ccccc2)nc2c1CCCC2 | -2 | 2 | 1 | i | . | . | .
S=C(c1cn(CCOc2ccccc2)c2ccccc12)N1CCCC1 | 2 | -2 | 2 | i | . | . | .
O=C(COc1ccccc1[N+](=O)[O-])NCCCN1CCCC1=O | 1 | 2 | . | i | . | . | .
Cc1ccc(C(C)C)c(OCc2nn(CC(=O)c3ccc(Cl)cc3)c3[n+]2CCCCC3)c1 | 5 | 8 | 22 | + | 27 | -13 | 11
CN(C)CCN(C(=O)/C=C/c1cccs1)c1nc2c(F)cc(F)cc2s1 | 30 | 3 | -1 | + | 27 | -56 | 7
Cc1nnc(N2CCCC(C(=O)NCc3ccc(OC(C)C)cc3)C2)c2nn(-c3ccccc3)c(C)c12 (centres undefined) | 7 | 15 | 5 | + | 23 | -11 | 10
CC(=O)N1CCN(CC(=O)Nc2ccccc2C(=O)Nc2ccccc2)CC1 | 1 | 0 | . | i | . | . | .
CC(C(=O)Nc1ccc(C(=O)O)c(O)c1)N1C(=O)/C(=C\c2ccco2)SC1=S (centres undefined) | 53* | -14 | 15 | + | 45* | 34 | -6
Cc1ccc2nc(-c3ccc(O)cc3)oc2c1 | 4 | -2 | 2 | i | . | . | .
COc1ccc(-c2nn(-c3ccccc3)cc2CNC[C@H]2O[C@@H](n3ccc(=O)[nH]c3=O)[C@H](O)[C@@H]2O)cc1 | -2 | 0 | . | i | . | . | .
COc1ccc(C2C(C#N)=C(N)Oc3cc(O)ccc32)cc1Cl (centres undefined) | 7 | 32 | 19 | + | -4 | -16 | -8
Cc1ccc(-c2nc(C=Nc3ccc(O)cc3)c(O)o2)cc1 | 1 | 5 | . | i | . | . | .
Cc1ccc2c(c1)C(c1ccccc1)N(C(=O)CC(C)C)CC(=O)N2 (centres undefined) | 2 | 1 | 1 | i | . | . | .
CCOc1ccc(C2C(C#N)=C(N)Oc3cc(O)ccc32)cc1OCC (centres undefined) | 0 | 0 | 7 | i | . | . | .
CCCSC1=N/C(=C\C=C\c2ccco2)C(=O)S1 | 59 | -15 | 18 | + | 4 | 34 | 7
Cc1ccc(SCC(=O)NNC(=O)c2ccccc2)c(C)c1 | -4 | 1 | -2 | i | . | . | .
SMILES | CSN deneddyl inh | HNF4A DNA FP | TPT1 inhibitor | Rpn11 inh | Rpn11 inh conf | MMP-2 counter | Thrombin inh
C[C@H](NC(=O)c1ncn2c1c(=O)[nH]c1ccc(Br)cc12)c1ccccc1 | 34 | 39 | . | + | 5 | -2 | -8
O=C1NC(=S)NC1=Cc1ccc2c(c1)CCC2 | 3 | 39* | . | + | -13 | 29 | -14
N#CC1=C(N)Oc2cc(O)c(Cl)cc2C1c1cccnc1 (centres undefined) | 0 | 9 | . | + | -13 | -28 | -12
O=C(Cn1ccnc1[N+](=O)[O-])N(CCO)CCO | 2 | 1 | . | i | . | . | .
Cc1ccc(CNc2nc(NCc3ccccc3)nc3ccsc23)c(C)c1 | -2 | -3 | . | i | . | . | .
CCOc1ccc(NC(=O)CN(C)C(=O)c2cc(S(=O)(=O)N(C)C)ccc2N2CCCC2)cc1OCC | 2 | 3 | 0 | i | . | . | .
CCOc1ccc(NC(=O)CC2C(=O)N(c3cccc(OC)c3)C(=O)N2CCOC)cc1 (centres undefined) | -3 | 0 | -1 | i | . | . | .
Cc1ccccc1Cn1c(=N)n(CC(O)c2ccco2)c2ccccc21 (centres undefined) | -2 | 0 | 16 | i | . | . | .
COc1cccc(/C=N/NC(=O)c2c(C)nc3ccc(Cl)cn23)c1O | 9 | 5 | 13 | + | 37 | -66 | -5
NCCCC[C@H]1CN=C(N)N1CC1CCCCC1 | 2 | -29 | 0 | + | -12 | -3 | 47*
COc1ccc(OC)c(Nc2nc3nonc3nc2N2CCCC(C)C2)c1 (centres undefined) | 3 | 20 | -3 | + | 21 | -19 | -1
O=C(N/N=C/c1ccco1)c1ccc(NC(=O)c2ccc(Cl)cc2)cc1 | 0 | -7 | -2 | + | -5 | -1 | -5
Cc1nc(C)c(-c2ccc(SCC(=O)Nc3cccc(Cl)c3)nn2)s1 | -2 | 5 | 2 | i | . | . | .
COC(=O)c1cc(Br)c(=O)n(CCc2ccc(F)cc2)c1 | 2 | 1 | 1 | + | -16 | -20 | -16
CCOC(=O)Cn1c(=NC(=O)CN2C(=O)CCC2=O)sc2cc(S(N)(=O)=O)ccc21 | 4 | 3 | -3 | i | . | . | .
Cn1cc(S(=O)(=O)CC(=O)N2CCCc3ccccc32)c2ccccc21 | 0 | 13 | 0 | + | -3 | -28 | -4
Cn1c(=O)c2ncn(CC(=O)Nc3ccc4c5c(cccc35)CC4)c2n(C)c1=O | 0 | 15 | 11 | + | 34 | -12 | 19
O=C(COc1ccc([N+](=O)[O-])cc1)Nc1cccc2nsnc12 | 16 | 27 | 11 | + | 4 | -3 | 5
COc1ccc(/C=C2/Sc3ccc(C(=O)NCCN4CCCCCC4)cc3NC2=O)cc1 | 10 | 10 | -2 | + | 8 | -40 | -2
COc1ccc(C(=O)/C(C#N)=N/Nc2ccc([N+](=O)[O-])cc2)cc1 | 2 | 16 | 5 | + | 4 | 0 | -29
O=C(CCN1C(=O)/C(=C/C=C/c2ccccc2)SC1=S)Nc1nc2ccccc2s1 | 0 | 12 | 5 | + | 32 | -14 | -51
CSc1nc(-c2ccco2)cc(C(F)(F)F)c1C#N | -1 | 21 | 0 | + | -2 | -29 | 5
O=C(CCCN1C(=O)/C(=C\c2cccs2)SC1=S)Nc1ccc(O)cc1C(=O)O | 4 | 6 | 1 | i | . | . | .
